Measurements reported in the EternaBench riboswitch data.

Test system: MS2 coat protein
Assay: apparent Kd, MS2 coat protein; higher = weaker binding; RNA-MaP array; FMN 200 µM where present
In short: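 Green signal from SNAP-549-labelled MS2 coat protein was normalised to red-channel RNA signal and to the median Fmax of control clusters. The protein was titrated from 0.7 or 1.5 nM, doubling to 3 µM, without and then with constant ligand, over designs transcribed by stalled E. coli RNA polymerase on Illumina sequencing-chip clusters, in 100 mM Tris-HCl pH 7.5, 80 mM KCl, 4 mM MgCl2, BSA, DTT, yeast tRNA and Tween-20. The apparent Kd is the median of filtered per-cluster binding-curve fits.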

[1] = designed as: OFF switch for flavin mononucleotide, no ligand
[2] = ligand present: flavin mononucleotide, designed as: OFF switch for flavin mononucleotide
[3] = designed as: ON switch for flavin mononucleotide, no ligand
[4] = ligand present: flavin mononucleotide, designed as: ON switch for flavin mononucleotide

Sequence	apparent Kd [1]	apparent Kd [2]	apparent Kd [3]	apparent Kd [4]
GGAUGAGAAACUCAUCCAAAUCGAACAUGAGGAUCACCCAUGUAGGAUAUGCUACUCAAAGAGUAGCAGAAGGACAUGUGCUUU	35 nM	232 nM	–	–
AAGUAGAUCCGAGGAUAUACAAUCUGGAAUCGGUACAUGAGGAUCACCCAUGUAGAAGGCGGAUCUACAGGUACUAAAGUACCA	7.88 nM	38.8 nM	–	–
GGAGACCUCACAGGAUAUGCUGGACUUUGUCCAGCAGAAGGGUGACUAAACAUGAGGAUCACCCAUGUGGUCUCCAAAUUUAAU	–	–	740 nM	68.2 nM
AAUAACAGAGGAUAUACUGUUUUAUGUGUUUGUUAUUUUGAACAUGAGGAUCACCCAUGUAGAAGGCUGAAUAA	24.6 nM	22.1 nM	–	–
CCGGGACAUGAGGAUCACCCAUGUUUCGUUUGUAGUAAAGCACAGGAUAUGAUGAAACAGGUUUCUCAGAAGGGUGUUCCGAAA	–	–	91 nM	75.4 nM
CUUAUGUGAGGAUAUGGUGUUGGUCACAGGAAAAAGAUUCUCCAGAAGGCACAUGAGGAUCACCCAUGUAGUGA	89.4 nM	71.2 nM	–	–
AAGGAUAGAGGAUAUAUAUAGAUACAGAUUCAUGUAGAACUACAUGAGGAUCACCCAUGUAGAAGGCUAUCCUA	15.7 nM	60.4 nM	–	–
AUAUACUUCCAGAAGGCACAUGAGGAUCACCCAUGUACGUCUGACAUCGUGUGAGGAUAUGGAGCACGAACGCUAAAGCGGGCA	7.92 nM	21.3 nM	–	–
CCGGAAAGGGAGGAUAUAGGAGUCGAUAGACACCUAGAAGGCCUGACAUGAGGAUCACCCAUGUGUCCUACCGG	15 nM	25 nM	–	–
GUCAGCUCGUGAGGAUAUACAUCACUGCUUCGGCAGUGUAUUAACAUCACAUGAGGAUCACCCAUGUAGAAGGCACGAGCUGAU	16 nM	22.7 nM	–	–
AGUAUGCGGCAGGAUAUCCAUCCGCGAAAAGGUGGAGAAGGGCUGACAUGAGGAUCACCCAUGUGCGUCUUGUA	29.7 nM	31 nM	–	–
UUUAUUUUUAGAGGAUAUAUUGUGUGUGAGAGAAUAGAAGGCUAAACAUGAGACACACACAUGAGGAUCACCCAUGUUAUGUUU	–	–	62.6 nM	52 nM
GCCAUCAUAUGAGGAUAUGACACCGAAACGGUGUCAGAAGGCAUGUCGAUAGACAUGAGGAUCACCCAUGUAUAGAUGAUGGCA	–	–	963 nM	67.8 nM
UAGCGCUGUCGAGAGGAUAUGCGGUGAUGGACAUGAGGAUCACCCAUGUUAGCGAUAGCAUUACGGUAGAAGGCUCUACAGCUGU	–	–	245 nM	36 nM
UUUCUCUGUGUGAGGAUAUACUUGUUUGGGUUUUUGUAGAAGGCACAUGAGGAUCACCCAUGUAUUUUGUCGUG	34.4 nM	55.6 nM	–	–
AUGCUUCACACAGGAUAUACAUGAGGAUCACCCAUGUGUCCUCCGUAGCUGACACCAGCUACGCUGUAGAAGGGUGUGAAGCAU	261 nM	201 nM	–	–
CUUUUGUGAGGAUAUCAGUAGUAAUACAAUAGUAUUACUGCUGAGAAGGCACAUGAGGAUCACCCAUGUUCCUC	59.9 nM	284 nM	–	–
GUUGACAGCACAGGAUAUGCGCAGUCUAUAUCACAUGAGGAUCACCCAUGUCGGCAACAGACCGAGCAGAAGGGUGCGAGUGUG	–	–	235 nM	39.7 nM
GAGUAGUUGAAAGGAUAUUGAUUAUUGUAGGAUCAAGAAGGUUCUAACAUGAGGAUCACCCAUGUAGGACUAUUCCUGUGUAUC	–	–	13 nM	10.8 nM
UGGAAGAGAAGAGGAUAUCCGUAGAUAACACAUGAGGAUCACCCAUGUAAGAGGGAUAGGUGAUAGGAGAAGGCUUAGAGAGGU	15.2 nM	14.9 nM	–	–
AUGCUUUAUGUAGGAUAUUCAAACGGUAAGAAUGGAGAAGGACAUGAGGAUCACCCAUGUAAAAUAUUAUUAGAUAUCAUACAU	22.1 nM	19.4 nM	–	–
AGCUGGUGACAGCAUCCAUCAAAACAUGAGGAUCACCCAUGUAGAAGGCUGUACGGUUACCGUACAGAGGAUAUACAAUGAUGU	15.2 nM	26.2 nM	–	–
CUUAUGUGAGGAUAUGGUGUUGAUCACAGGAAAAAGAUUCUCCAGAAGGCACAUGAGGAUCACCCAUGUAGUGA	145 nM	90 nM	–	–
